Beta cell apopt = inhibitors of cytokine-induced beta cell apoptosis, primary screen, luminescence. INS-1E cytokine-induced death, ATP luminescence, 48 h; percent of positive-control rescue, neutral wells zero. protection from apoptosis, % (concentration not given with the values). actives 0.8% (n = 300,000). AID 435005, 2010;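 active = Every replicate reaches about 75%, or at least half do and their mean reaches it too, limit read from the data; inconclusive = At least half of replicates reach the limit but their mean does not; inactive = Under half of replicates reach the limit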;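 also: 0% = cytokine-treated negative control wells and 100% = positive control rescue; higher means more ATP so stronger rescue from cytokine killing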
Calb FLC = C. albicans growth inhibition with fluconazole, primary screen, CaCi-2 strain, Alamar Blue fluorescence; C. albicans CaCi-2 (fluconazole-resistant clinical isolate) + fluconazole, 48 h; growth inhibition, % (concentration not given with the values); actives 0.57% (n = 300,000); AID 1979, 2009;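 active = growth inhibition above about 58% in most replicates, limit read from the data, passing the limit was not always enough; inconclusive = exactly half the replicates above a set limit; inactive = most replicates below a set limit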;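 also: all wells also contain fluconazole at 8 µg/ml as a sub-toxic cotreatment; 0% = median of DMSO wells and 100% = median of geldanamycin control wells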
PolyA inhibitor = polyadenylation inhibitors in yeast reporter cells, primary screen, luminescence, S. cerevisiae; AID 1875, 2009; activity score, % at 12 µM; actives 0.02% (n = 300,000); S. cerevisiae SKY197-pL101 polyadenylation reporter, beta-gal luminescence; efflux-impaired pdr1/pdr3 knockout yeast; score 100 = 6 SD above DMSO;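 active = lowest replicate activity score at least 50, where 100 means six control SD above control mean; inconclusive = lowest score under 50 but half or more replicates reach 50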;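 also: yeast exposed to compound for 9 h at 30 °C; higher score means more reporter readthrough which indicates perturbed polyadenylation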
HIF activator = HIF pathway transcriptional activators, primary screen, cell-based, U2OS HRE-luciferase, luminescence; actives 0.32% (n = 300,000); U2OS HRE-luciferase reporter; normalized: DMSO 0%, desferrioxamine 100%; activation, % at 7.5 µM (by protocol);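 active = mean activation of at least 10% of the iron chelator positive control signal, with at least half of replicates also reaching 10%; inconclusive = mean and replicate majority disagree about reaching 10%; inactive = mean and most replicates under 10%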
CSC inhib = cancer stem cell viability inhibitors, primary screen, luminescence. inhibition, % at 7.5 µM. actives 1.1% (n = 300,000). AID 2717, 2010. cancer stem cell-like cells viability; in the data active = inhibition above about 75%; inconclusive = no clear call, values can overlap the other calls; tested in HMLE shEcad cells
T cruzi repl = inhibitors of intracellular T. cruzi growth, primary screen, luminescence, NIH3T3 host cells. actives 1.4% (n = 300,000). AID 1885, 2009. inhibition, % (test concentration not listed). T. cruzi beta-gal in NIH3T3, 90 h;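 active = mean inhibition across valid replicates above about 55%, limit read from the data; inconclusive = mean below that limit but half or more replicates reach it; inactive = mean below it, under half of replicates reach it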;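 also: signal also drops with host cell toxicity which is not excluded here; 0% = plate median of DMSO wells and 100% = zero luminescence signal; higher percent means less beta-gal luminescence so fewer parasites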
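System: mouse NIH/3T3 fibroblasts infected with β-gal-expressing T. cruzi Tulahuen C4 / Input: NIH/3T3 cells, 5,000 per well / Buffer or medium: Low-serum DMEM with 2% FBS / Probe or stimulus: 5000 reporter trypomastigotes per well / Schedule: ≥90 h infection period, 3 h prior cell attachment / Measured by: GalScreen luminescence, 60 min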
Numbers without * were called inactive; u = inconclusive; x = not tested or not shown. In the library only some 3.1% were active in any assay of this set; here they are far more common.

SMILES	Beta cell apopt	Calb FLC	PolyA inhibitor	HIF activator	CSC inhib	T cruzi repl
CCOC(=O)c1c(-c2ccc(C)o2)csc1NC(=O)CSc1nnnn1-c1ccccc1	-2	31	-5	-1	2	60*
CCOc1ccc2oc(=O)cc(CN3CCN(Cc4ccccc4)CC3)c2c1	-6	-5	-4	1	7	58*
CCn1cc(C(=O)O)c(=O)c2cc(F)c(N3CCN(C(=S)NC(=O)c4ccccc4Br)CC3)cc21	-8	-4	-4	-20	x	-1
Cc1cc(C(=O)NNc2ccc(F)cc2)no1	-3	-8	-13	0	96*	16
N#Cc1cccc(C(=O)OCC(=O)NC(=O)NC2CCCCC2)c1	-7	-2	u	0	-20	u
COc1nccc(C(F)(F)F)c1C(=O)NC(=O)Nc1ccccc1	4	15	1	140*	-1	-19
CC(=O)c1sc(NS(=O)(=O)c2ccc(C)cc2)nc1-c1ccccc1	-6	49	-8	0	x	-6
Cc1cc(C)c[n+](C2=C([O-])c3ccccc3C(=O)/C2=N\S(=O)(=O)c2cccs2)c1	107*	44	-15	0	24	-18
O=C(OCC(=O)N1N=C(c2ccc(Cl)cc2)CC1c1ccco1)c1cccnc1 (stereo not drawn)	2	x	x	x	13	x
Cc1ccc(C2(c3noc(CN4CCC(c5ccncc5)CC4)n3)CCCC2)cc1	14	119*	8	0	92*	49
O=C(CCNC(=O)Cn1ccc2ccccc2c1=O)NCCc1ccc(Cl)cc1	-8	-3	2	0	-15	-3
C1=CCN(Cc2ccccc2)C1	-6	x	1	0	-14	-10
CCOC(=O)N1CCN(c2ccc(C(=O)c3cccc(F)c3)cc2)CC1	-2	4	3	x	76*	-1
COc1cc([C@@H]2Oc3cc(C4Oc5cc(O)cc(O)c5C(=O)[C@H]4O)ccc3O[C@H]2CO)ccc1O (stereo partly drawn)	x	x	x	x	-11	x
O=c1cccc2n1Cc1cc3ccccc3nc1-2	2	-9	8	3	-11	-12
COc1ccc(OC)c2c1C(=O)c1ccccc1C2=O	-7	-1	12	-1	-25	3
COc1cc(/C=C(/C#N)c2ccccc2F)ccc1OCc1ccccc1	-2	4	-8	1	116*	33
Cc1ccc(N=c2c([N+](=O)[O-])nn(-c3ccc4c(c3)OCCO4)n2O)cc1F	-3	-1	-6	-2	18	u
O=C(CN1C(=O)S/C(=C\c2ccccn2)C1=O)Nc1ccccc1	0	109*	x	x	-18	x
Cc1nn(C)c(C)c1C(C)NC(=O)c1cc(COc2ccc(F)c(F)c2)on1 (stereo not drawn)	x	-3	-26	3	-16	-5
COc1ccc2c(C)cc(SCC(=O)NC3CCCC3)nc2c1	3	x	x	x	-3	x
O=C1N[C@@H](Cc2ccccc2)C(=O)N2[C@H]1C[C@]1([C@]34C[C@H]5C(=O)N[C@@H](Cc6ccccc6)C(=O)N5[C@H]3N(S(=O)(=O)c3ccccc3)c3ccccc34)c3ccccc3N(S(=O)(=O)c3ccccc3)[C@H]21	0	-7	-19	0	0	7
O=C(/C=C/c1ccc(OC(F)F)cc1)Nc1cccc(S(=O)(=O)N2CCOCC2)c1	-2	9	5	2	-18	21
CCN(CC)c1ccc(S(=O)(=O)N2CCOCC2)cc1NC(=O)CSc1n[nH]c(N)n1	-4	0	0	0	-4	12
Cc1oc2c(c1C(=O)N1CCC(C)CC1)C(=O)c1ccccc1C2=O	110*	-5	0	-1	u	37
CC(C)(C)Sc1ccc([N+](=O)[O-])cc1C(=O)Nc1ccncc1	-1	-1	-1	1	-4	30
Cc1ccc(-c2[nH]c3cc(C(N)=O)ccc3c(=O)c2O)cc1	-4	-3	8	2	x	-15
O=C1N/C(=N\N=C\c2ccccn2)SC1Cc1cccc(SC(F)F)c1 (stereo not drawn)	63	u	-31	0	111*	69*
Nc1c(C(=O)Nc2ccc3c(c2)OCCO3)nnn1Cc1ccccc1Cl	93*	4	7	3	6	-35

Screens (PubChem)
